# Screening data from PubChem BioAssay.
# Sampled rows, rich in hits. Any-hit rate of the full collection: about 4%.
# Cardio protect: cardioprotection against H2O2-induced cell death, primary screen, uHTS, H9c2 cells, ATPLite luminescence; H9c2 cardiomyocytes, H2O2 injury protection, 2 h; protection from H2O2 cell death, % at 20 µM; 360,000 compounds, 0.63% hits; AID 588492, 2011;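 active = compounds giving at least 50% protection of heart cells from peroxide-induced death in the single-dose screen, raw or plate-pattern-corrected value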;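 also: 0% = DMSO wells with peroxide and 100% = DMSO wells without peroxide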
# iPSC survival up: enhancers of single-cell hiPSC survival, primary screen, ATPlite luminescence | 100% = ROCK inhibitor wells, 0% = DMSO | survival enhancement, % at 20 µM | 360,000 compounds, 0.044% hits | AID 602274, 2012; in the data active = survival enhancement above about 18%;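 also: cells exposed to compounds for 16 hours before the ATP read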
# NR3A LBD binder: binders of NR3A ligand-binding domain, primary screen, biophysical, differential scanning fluorimetry, uHTS | Glutamate receptor ionotropic, NMDA 3A (GRIN3A) ligand-binding domain | NR3A LBD differential scanning fluorimetry, Tm shift; 0% = protein alone, 100% = glycine-bound protein | Tm shift relative to glycine control, % at 25 µM | 340,000 compounds, 2.5% hits | AID 1259313, 2017;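 active = melting temperature shift of at least 10% of the positive control shift, at one fixed dose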
# Arrestin-AP2 inh: inhibitors of beta-arrestin/AP2 binding, primary screen, biochemical, GPCR trafficking, flow cytometry; beta-arrestin 1 C-terminal peptide binding to AP2 beta2-adaptin appendage (human); FITC-arrestin peptide / GST-AP2 beads; AP2 beta2 appendage carries R879A mutation; inhibition, % at 10 µM; 340,000 compounds, 0.31% hits; AID 504490, 2011;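 active = inhibition above a set limit, near 3 SD of compounds lacking own fluorescence, cut at about 54% in these data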;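 also: plate controls were DMSO wells for no effect and 5 µM unlabelled arrestin peptide for full effect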
#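 Test system: GST-tagged AP2 beta2-adaptin appendage (R879A) on 4 µm glutathione beads; also added: fluorescein-tagged arrestin peptide at 50 nM final; timing: 12 min plus 1 h, RT; signal: flow cytometry, FL1 (488/535 nm); read-out: percent drop in bead-associated FITC signal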
# SENP1 FRET inh: human SENP1 catalytic domain inhibitors, primary screen, biochemical, FRET, uHTS; Sentrin-specific protease 1 (Homo sapiens), Q9P0U3; inhibition, % at 10 µM; recombinant SENP1 catalytic domain, CyPet-SUMO1-YPet FRET cleavage; 360,000 compounds, 0.21% hits;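 active = inhibition at least 30% at 10 µM, raw YFP signal under a set limit, fluorescence ratio 0.5 to 1.5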;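 also: 0% = enzyme with DMSO and 100% = no enzyme wells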
# Target sequence (Q9P0U3 419-644 limits assumed): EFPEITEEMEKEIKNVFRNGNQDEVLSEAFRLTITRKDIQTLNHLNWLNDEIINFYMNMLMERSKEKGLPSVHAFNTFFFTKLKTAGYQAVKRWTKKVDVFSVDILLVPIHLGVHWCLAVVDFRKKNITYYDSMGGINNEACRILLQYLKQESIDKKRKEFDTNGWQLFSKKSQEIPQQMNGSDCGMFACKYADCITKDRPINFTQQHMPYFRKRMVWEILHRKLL
#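 Material: hSENP1 catalytic domain, recombinant; medium: Tris pH 8 with BME, BSA, NP40 and catalase; compound: single concentration of 10 µM compound, 0.5% DMSO final; technique: FRET read of cyan and yellow fluorescence; timing: 50 min enzyme reaction, room temperature, light-protected; reagent: SFCypet-SUMO1-SFYpet substrate at 25 nM; control set: no-enzyme low, enzyme-DMSO high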
# FAS-TE inh: FAS thioesterase domain inhibitors, primary screen, biochemical, fluorescence intensity, uHTS | Fatty acid synthase (Homo sapiens), P49327 | inhibition, % at 15 µM | 360,000 compounds, 0.67% hits | recombinant FAS-TE, OMFH fluorogenic substrate, fluorescence endpoint;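 active = compounds whose normalised, plate-corrected inhibition of enzyme fluorescence in the single-dose primary screen is 50% or more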;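 also: 0% = DMSO with enzyme and 100% = substrate without enzyme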
# Arr-AP2 CP1: inhibitors of arrestin peptide binding to AP2, confirmation, biochemical, cherry pick 1, flow cytometry beads; shares compounds with Arrestin-AP2 inh; GST-AP2 beads, FITC arrestin peptide binding; GST-fused beta2-adaptin appendage, R879A mutant; inhibition, % at 10 µM; 1,300 compounds, 2% hits;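 active = inhibition above a set limit, roughly 3 SD of non-fluorescent compound noise, cut at about 38% in these data; inactive = inhibition at or below that limit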;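 also: loss of bead fluorescence from 50 nM FITC arrestin peptide bound to appendage; 0% = negative control wells and 100% = excess unlabelled arrestin peptide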
# GST-FITC bead: GST-fluorescein capture on glutathione beads, confirmation, artefact control for arrestin-AP2 inhibitor project, biochemical, cherry pick 1, flow cytometry; shares compounds with Arrestin-AP2 inh; GST-fluorescein binding to GSH beads, fluorescence, counter-screen; inhibition, % at 10 µM; 1,300 compounds, 2% hits;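 active = inhibition above 50%, about 3 SD of the inhibition seen with non-fluorescent compounds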;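 also: fluorescein maleimide labelled GST captured on 4 micron glutathione beads; higher means more loss of bead fluorescence from quenching or blocked binding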
# * = called active by the depositor; . = no result given; ! = a repeat was not active.
SMILES,Cardio protect,iPSC survival up,NR3A LBD binder,Arrestin-AP2 inh,SENP1 FRET inh,FAS-TE inh,Arr-AP2 CP1,GST-FITC bead
COc1cccc(CN2CC(C(=O)NCCCc3ccc(C)cc3)CCC2=O)c1 (centres undefined),-1,0,-2,2,3,-8,-9,1
CCc1nc2ccc(C(=O)N3CCN(S(=O)(=O)CC)CC3)cn2c1N(CC)CCOC,-1,4,.,.,4,-7,.,.
CNC(=S)N1CCN(c2c(F)cc3c(=O)c(C(=O)O)cn(C4CC4)c3c2OC)CC1C (centres undefined),-2,6,-2,68*,2,-6,-3,-10
CC(C)CSc1nc2ccccc2n1CC(=O)O,4,-2,1,55*,3,-6,-2,3
COc1ccc(C)cc1N(C(=O)c1snc(C(N)=O)c1N)C(C(=O)NC1CCCCC1)c1ccc(C)o1 (centres undefined),-9,1,-3,72*,-23,11,2,-2
COc1ccc(C2C(=O)c3ccccc3C2=O)cc1OC,-8,-3,4,61*,2,-10,6,-4
COc1ccccc1NC(=O)Nc1cnccn1,8,-2,-1,17,-1,-8,23,-1
CC(C)NC(=O)Nc1nnc([C@H]2C[C@H](O)[C@@H](CO)O2)s1,4,4,.,.,3,-8,.,.
CN(CCOc1ccc(Cl)cc1)C(=O)c1cc(S(=O)(=O)N2CCOCC2)ccc1N1CCCC1,3,0,2,-1,1,22,20,-8
COC(=O)C(N)Cc1ccc(O)c(O)c1 (centres undefined),47,0,2,81*,-1,-4,9,-7
COc1ccc(CN2C[C@@H](CO)O[C@@H](n3cnc4c(NCc5ccncc5)ncnc43)C2)cc1,3,-2,.,.,2,-5,.,.
CC(=O)CC(=O)Nc1ccc(C(N)=O)cc1,5,1,1,46,1,-4,-9,-6
COc1ccccc1CC(=O)Nc1cc2oc3ccccc3c2cc1OC,-10,2,-7,54*,2,39,-3,-24
Cc1ccnn1CCC(=O)N1CCCC(Nc2ccc(F)c(F)c2)C1 (centres undefined),0,0,1,67*,-1,-6,6,-2
Brc1ccc(CSc2nnc(-c3ccccn3)n2Cc2ccco2)cc1,-2,1,1,3,-1,26,.,.
Cc1ccc(S(=O)(=O)N2C[C@H]3N(C(=O)OC(C)C)N(C(=O)OC(C)C)C[C@H](OC(=O)NCC4CCCCC4)[C@@]3(O)C2)cc1,-5,-2,.,.,2,14,.,.
O=C(Cn1cnc(S(=O)(=O)N2CCCC2)c1)Nc1ccc(OC(F)(F)F)cc1,-6,0,0,66*,1,-3,2,-5
O=C(N/N=C/c1c(O)ccc2ccccc12)c1cccnc1,30,0,-22,13,-26,9,.,.
CCCNC(=O)N(C)C[C@@H]1Oc2cc(C#CC(C)(C)O)ccc2S(=O)(=O)N([C@H](C)CO)C[C@H]1C,1,4,.,.,0,-8,.,.
CCCn1c(SCC(=O)Nc2ccc(F)c(Cl)c2)nc(O)cc1=O,6,0,-15,55*,0,1,-7,-6
COc1ccccc1C(O)P(=O)(OC1CCCCC1)OC1CCCCC1 (centres undefined),0,0,0,55*,0,4,-9,-4
Cn1c(N)c(C(=O)COC(=O)c2ccc(F)cc2Cl)c(=O)n(C)c1=O,-4,-2,2,-12,0,1,11,7
COc1cc(OC)cc(C(=O)/C=C2\Sc3ccccc3N2C)c1,2,4,0,22,-43,-6,.,.
CCN1C(c2ccccc2)=C(c2ccccc2)S/C1=C\C=C1/SC(=S)N(C)C1=O,-18,-4,-14,75*,2,15,18,43
CC1(C)CC2(CCO1)N1CC3(C)CN2CC(C)(C1)C3=O (centres undefined),-1,0,2,84*,1,-2,-1,-3
SMILES,Cardio protect,iPSC survival up,NR3A LBD binder,Arrestin-AP2 inh,SENP1 FRET inh,FAS-TE inh,Arr-AP2 CP1,GST-FITC bead
Cc1ccc(N2C(=O)NC(NC(=O)C(C)(C)C)(C(F)(F)F)C2=O)cc1C (centres undefined),0,1,-3,56*,3,-8,-2,2
CN(C)C(=O)c1ccc(SC(=S)NCc2ccccc2)cc1,-7,-1,.,.,1,46,.,.
CCCNc1nc(NCC)nc(OC)n1,-2,0,0,64*,-1,-4,13,-6
COc1cccc(C(NC(C)=O)c2nc(-c3ccc4c(c3)OCO4)cs2)c1 (centres undefined),-2,-1,.,.,3,5,.,.
CC1(C(=O)NS(=O)(=O)c2ccc3c(c2)CCO3)CCN1C(=O)Cc1ccc(-c2ccccc2)cc1 (centres undefined),-2,0,.,.,2,-9,.,.
N#Cc1c(NC(=O)CSc2ncnc3c2cnn3-c2ccccc2Cl)sc2c1CCCC2,-7,3,-1,60*,-6,30,-19,0
COc1ccc(OC)c(C(=O)CN2CCN(S(=O)(=O)c3ccc(Br)cc3)CC2)c1,-1,2,-1,-7,1,5,.,.
O=C(O)c1cc(N/N=C/c2c(O)ccc3ccccc23)ccc1Cl,8,0,8,2,-65,4,.,.
O=C(CNS(=O)(=O)c1ccccc1)OCC(=O)c1c[nH]c2ccccc12,4,0,-4,76*,2,-2,9,-6
O=C(c1ccc(S(=O)(=O)NCc2ccco2)cc1)N1CCN(c2ccc(F)cc2)CC1,-1,0,-2,59*,-1,4,5,-10
O=C1NC[C@@H](CCCCN2C[C@H](Cc3ccccc3)N(CC3CCCCC3)C(=O)C2=O)N(CCc2ccccc2)C1=O,.,0,.,.,1,2,.,.
CCOC(=O)C1=C(COC(=O)CCOc2ccccc2)NC(=O)NC1C (centres undefined),2,1,2,-8,3,-1,-10,-11
